Measurements from ChEMBL document CHEMBL4346654 (Eur J Med Chem, 2019).
Converted amounts (≈) assume the structure as drawn.

What was measured:
Format in all cases: functional
Streptococcus pyogenes [1] = assay: Antibacterial activity against MLS-resistant Streptococcus pyogenes 01-968 expressing inducible ermB gene assessed as reduction in microbial growth by CLSI based two-fold broth dilution method
Streptococcus pneumoniae [2] = assay: Selectivity ratio of MBC to MIC for Streptococcus pneumoniae 07P390 expressing constitutive ermB gene
Outline: (§1)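 Isolates were identified by 16S rDNA sequencing. MIC was determined by CLSI-recommended two-fold broth dilution. For MBC, samples from 1–8 fold MIC were transferred to culture medium and subcultured for 24 h without antibiotic.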

Staphylococcus aureus [3] = assay: Bactericidal activity against MLS/methicillin-resistant Staphylococcus aureus PU 32 expressing inducible ermA gene pretreated followed by subculture in absence of compound measured after 24 hrs
Outline: (§2)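 MBC assay. Following MIC determination by CLSI standard two-fold broth dilution, samples at 1–8 fold MIC were transferred to fresh culture medium. They were subcultured for 24 h without antibiotic. Isolates were identified by 16S rDNA sequencing. S. aureus ATCC 29213 was used as a control strain.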

Staphylococcus aureus [4] = assay: Bactericidal activity against MLS-resistant Staphylococcus aureus PU 20 expressing constitutive ermC gene pretreated followed by subculture in absence of compound measured after 24 hrs; outline: as §2
Staphylococcus aureus [5] = assay: Antibacterial activity against MLS-resistant Staphylococcus aureus PU 32 expressing inducible ermA gene assessed as reduction in microbial growth by CLSI based two-fold broth dilution method
Staphylococcus aureus [6] = assay: Selectivity ratio of MBC to MIC for MLS/methicillin-resistant Staphylococcus aureus PU 32 expressing inducible ermA gene
Outline: (§3)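 MBC/MIC ratio. MIC was measured by CLSI standard two-fold broth dilution. MBC was measured by transferring samples at 1–8 fold MIC to culture medium and subculturing for 24 h without antibiotic. Isolates were identified by 16S rDNA sequencing.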

Streptococcus pneumoniae [7] = assay: Antibacterial activity against Streptococcus pneumoniae 07P390 expressing constitutive ermB gene assessed as reduction in microbial growth by CLSI based two-fold broth dilution method
Staphylococcus aureus [8] = assay: Antibacterial activity against MLS-resistant Staphylococcus aureus PU 20 expressing constitutive ermC gene assessed as reduction in microbial growth by CLSI based two-fold broth dilution method
Streptococcus pneumoniae [9] = assay: Selectivity ratio of MBC to MIC for penicillin-susceptible Streptococcus pneumoniae PU 09 expressing mef gene; outline: as §1
Streptococcus pneumoniae [10] = assay: Antibacterial activity against penicillin-susceptible Streptococcus pneumoniae PU 09 expressing mef gene assessed as reduction in microbial growth by CLSI based two-fold broth dilution method
Streptococcus pneumoniae [11] = assay: Bactericidal activity against erythromycin-susceptible Streptococcus pneumoniae ATCC49619 pretreated followed by subculture in absence of compound measured after 24 hrs; outline: as §1
Streptococcus pyogenes [12] = assay: Bactericidal activity against MLS-resistant Streptococcus pyogenes 01-968 expressing inducible ermB gene pretreated followed by subculture in absence of compound measured after 24 hrs; outline: as §2
Streptococcus pneumoniae [13] = assay: Selectivity ratio of MBC to MIC for erythromycin-susceptible Streptococcus pneumoniae ATCC49619; outline: as §1
Streptococcus pneumoniae [14] = assay: Bactericidal activity against penicillin-susceptible Streptococcus pneumoniae PU 09 expressing mef gene pretreated followed by subculture in absence of compound measured after 24 hrs; outline: as §1
Staphylococcus aureus [15] = assay: Selectivity ratio of MBC to MIC for MLS-resistant Staphylococcus aureus PU 20 expressing constitutive ermC gene; outline: as §3
Streptococcus pyogenes [16] = assay: Selectivity ratio of MBC to MIC for MLS-resistant Streptococcus pyogenes 01-968 expressing inducible ermB gene; outline: as §3
Haemophilus influenzae [17] = assay: Antibacterial activity against azithromycin-susceptible Haemophilus influenzae ATCC 49247 assessed as reduction in microbial growth by CLSI based two-fold broth dilution method
Streptococcus pneumoniae [18] = assay: Antibacterial activity against erythromycin-susceptible Streptococcus pneumoniae ATCC49619 assessed as reduction in microbial growth by CLSI based two-fold broth dilution method
Haemophilus influenzae [19] = assay: Selectivity ratio of MBC to MIC for azithromycin-susceptible Haemophilus influenzae ATCC 49247; outline: as §1
Streptococcus pneumoniae [20] = assay: Bactericidal activity against Streptococcus pneumoniae 07P390 expressing constitutive ermB gene pretreated followed by subculture in absence of compound measured after 24 hrs; outline: as §1
Haemophilus influenzae [21] = assay: Bactericidal activity against azithromycin-susceptible Haemophilus influenzae ATCC 49247 pretreated followed by subculture in absence of compound measured after 24 hrs; outline: as §1
Streptococcus pyogenes [22] = assay: Bactericidal activity against MLS-resistant Streptococcus pyogenes 12-206 expressing constitutive ermA gene pretreated followed by subculture in absence of compound measured after 24 hrs; outline: as §2
Streptococcus pyogenes [23] = assay: Bactericidal activity against Streptococcus pyogenes 12-207 expressing mef gene pretreated followed by subculture in absence of compound measured after 24 hrs; outline: as §1
Streptococcus pyogenes [24] = assay: Selectivity ratio of MBC to MIC for MLS-resistant Streptococcus pyogenes 12-206 expressing constitutive ermA gene; outline: as §3
Streptococcus pyogenes [25] = assay: Selectivity ratio of MBC to MIC for Streptococcus pyogenes 12-207 expressing mef gene; outline: as §1
Moraxella catarrhalis [26] = assay: Selectivity ratio of MBC to MIC for erythromycin-susceptible Moraxella catarrhalis 13L332; outline: as §1
Moraxella catarrhalis [27] = assay: Bactericidal activity against erythromycin-susceptible Moraxella catarrhalis 13L332 pretreated followed by subculture in absence of compound measured after 24 hrs; outline: as §1
Streptococcus pyogenes [28] = assay: Antibacterial activity against Streptococcus pyogenes 12-207 expressing mef gene assessed as reduction in microbial growth by CLSI based two-fold broth dilution method
Moraxella catarrhalis [29] = assay: Antibacterial activity against erythromycin-susceptible Moraxella catarrhalis 13L332 assessed as reduction in microbial growth by CLSI based two-fold broth dilution method
Streptococcus pyogenes [30] = assay: Antibacterial activity against MLS-resistant Streptococcus pyogenes 12-206 expressing constitutive ermA gene assessed as reduction in microbial growth by CLSI based two-fold broth dilution method

| SMILES | MIC (Streptococcus pyogenes [1]) | Selectivity ratio (Streptococcus pneumoniae [2]) | MBC (Staphylococcus aureus [3]) | MBC (Staphylococcus aureus [4]) | MIC (Staphylococcus aureus [5]) | Selectivity ratio (Staphylococcus aureus [6]) | MIC (Streptococcus pneumoniae [7]) | MIC (Staphylococcus aureus [8]) | Selectivity ratio (Streptococcus pneumoniae [9]) | MIC (Streptococcus pneumoniae [10]) | MBC (Streptococcus pneumoniae [11]) | MBC (Streptococcus pyogenes [12]) | Selectivity ratio (Streptococcus pneumoniae [13]) | MBC (Streptococcus pneumoniae [14]) | Selectivity ratio (Streptococcus pyogenes [16]) | MIC (Haemophilus influenzae [17]) | MIC (Streptococcus pneumoniae [18]) | Selectivity ratio (Haemophilus influenzae [19]) | MBC (Streptococcus pneumoniae [20]) | MBC (Haemophilus influenzae [21]) | further results |
| --- | --- | --- | --- | --- | --- | --- | --- | --- | --- | --- | --- | --- | --- | --- | --- | --- | --- | --- | --- | --- | --- |
| CC[C@H]1OC(=O)[C@@](C)(F)C(=O)[C@H](C)[C@@H](O[C@@H]2O[C@H](C)C[C@H](N(C)C)[C@H]2O)[C@](C)(OC/C=C/c2ccc3c(c2)c(=O)c(C(=O)O)cn3C2CC2)C[C@@H](C)/C(=N\OC)[C@H](C)[C@H]2OC(=O)O[C@@]21C | 0.031 µg/mL | 8 | 2 µg/mL (≈ 2.19 µM) | 128 µg/mL (≈ 140 µM) | 0.25 µg/mL | 8 | 1 µg/mL | 64 µg/mL | 1 | 2 µg/mL | 0.25 µg/mL (≈ 0.274 µM) | 0.25 µg/mL (≈ 0.274 µM) | 2 | 2 µg/mL (≈ 2.19 µM) | 8 | 2 µg/mL | 0.125 µg/mL | 2 | 8 µg/mL (≈ 8.75 µM) | 4 µg/mL (≈ 4.38 µM) | Selectivity ratio (Staphylococcus aureus [15]): 2 |
| CC[C@H]1OC(=O)[C@@](C)(F)C(=O)[C@H](C)[C@@H](O[C@@H]2O[C@H](C)C[C@H](N(C)C)[C@H]2O)[C@](C)(OC)C[C@@H](C)/C(=N\OCCCc2ccc3c(c2)c(=O)c(C(=O)O)cn3C2CC2)[C@H](C)[C@H]2OC(=O)O[C@@]21C | 0.125 µg/mL | 2 | 8 µg/mL (≈ 8.73 µM) | 128 µg/mL (≈ 140 µM) | 4 µg/mL | 2 | 8 µg/mL | 64 µg/mL | 1 | 2 µg/mL | 0.25 µg/mL (≈ 0.273 µM) | > 1 µg/mL | 2 | 2 µg/mL (≈ 2.18 µM) | >8 | 16 µg/mL | 0.125 µg/mL | 2 | 16 µg/mL (≈ 17.5 µM) | 32 µg/mL (≈ 34.9 µM) | Selectivity ratio (Staphylococcus aureus [15]): 2 |
| CC[C@H]1OC(=O)[C@@](C)(F)C(=O)[C@H](C)[C@@H](O[C@@H]2O[C@H](C)C[C@H](N(C)C)[C@H]2O)[C@](C)(OC)C[C@@H](C)/C(=N\OC/C=C/c2cnc3ccccc3c2N)[C@H](C)[C@H]2OC(=O)O[C@@]21C | 0.016 µg/mL | 1 | 8 µg/mL (≈ 9.65 µM) | 128 µg/mL (≈ 154 µM) | 1 µg/mL | 8 | 32 µg/mL | 64 µg/mL | 1 | 2 µg/mL | 0.25 µg/mL (≈ 0.302 µM) | > 0.125 µg/mL | 2 | 2 µg/mL (≈ 2.41 µM) | >8 | 16 µg/mL | 0.125 µg/mL | 2 | 32 µg/mL (≈ 38.6 µM) | 32 µg/mL (≈ 38.6 µM) | Selectivity ratio (Staphylococcus aureus [15]): 2 |
| CC[C@H]1OC(=O)[C@@](C)(F)C(=O)[C@H](C)[C@@H](O[C@@H]2O[C@H](C)C[C@H](N(C)C)[C@H]2O)[C@](C)(OC)C[C@@H](C)/C(=N\OCC#Cc2ccc3c(c2)c(=O)c(C(=O)O)cn3C2CC2)[C@H](C)[C@H]2OC(=O)O[C@@]21C | 0.25 µg/mL | 8 | 4 µg/mL (≈ 4.39 µM) | 128 µg/mL (≈ 140 µM) | 1 µg/mL | 4 | 4 µg/mL | 32 µg/mL | 2 | 2 µg/mL | 0.5 µg/mL (≈ 0.548 µM) | 2 µg/mL (≈ 2.19 µM) | 2 | 4 µg/mL (≈ 4.39 µM) | 8 | 8 µg/mL | 0.25 µg/mL | 2 | 32 µg/mL (≈ 35.1 µM) | 16 µg/mL (≈ 17.5 µM) | Selectivity ratio (Staphylococcus aureus [15]): 4 |
| CC[C@H]1OC(=O)[C@@](C)(F)C(=O)[C@H](C)[C@@H](O[C@@H]2O[C@H](C)C[C@H](N(C)C)[C@H]2O)[C@](C)(OC)C[C@@H](C)/C(=N\OCC#Cc2ccc3c(c2)c(=O)c(C(=O)NC)cn3C2CC2)[C@H](C)[C@H]2OC(=O)O[C@@]21C | ≤ 0.002 µg/mL | >8 | > 8 µg/mL | > 256 µg/mL | 1 µg/mL | >8 | 0.25 µg/mL | 128 µg/mL | 1 | 0.5 µg/mL | ≤ 0.008 µg/mL | > 0.016 µg/mL |  | 0.5 µg/mL (≈ 0.541 µM) | >8 | 64 µg/mL | ≤ 0.008 µg/mL | 4 | > 2 µg/mL | 256 µg/mL (≈ 277 µM) | MBC (Streptococcus pyogenes [22]): > 4 µg/mL; MBC (Streptococcus pyogenes [23]): 1 µg/mL (≈ 1.08 µM); Selectivity ratio (Streptococcus pyogenes [24]): >8; Selectivity ratio (Streptococcus pyogenes [25]): 4; Selectivity ratio (Moraxella catarrhalis [26]): >8; MBC (Moraxella catarrhalis [27]): > 32 µg/mL; MIC (Streptococcus pyogenes [28]): 0.25 µg/mL; MIC (Moraxella catarrhalis [29]): 4 µg/mL; MIC (Streptococcus pyogenes [30]): 0.5 µg/mL |
| CC[C@H]1OC(=O)[C@@](C)(F)C(=O)[C@H](C)[C@@H](O[C@@H]2O[C@H](C)C[C@H](N(C)C)[C@H]2O)[C@](C)(OC)C[C@@H](C)/C(=N\OCC#Cc2cncc3ccccc23)[C@H](C)[C@H]2OC(=O)O[C@@]21C | 0.5 µg/mL |  | > 32 µg/mL | > 256 µg/mL | 4 µg/mL | >8 | > 32 µg/mL | 64 µg/mL | 1 | 8 µg/mL | 4 µg/mL (≈ 4.93 µM) | > 4 µg/mL | 2 | 8 µg/mL (≈ 9.85 µM) | >8 | 64 µg/mL | 2 µg/mL | 2 |  | 128 µg/mL (≈ 158 µM) | Selectivity ratio (Staphylococcus aureus [15]): >4 |
| CC[C@H]1OC(=O)[C@@](C)(F)C(=O)[C@H](C)[C@@H](O[C@@H]2O[C@H](C)C[C@H](N(C)C)[C@H]2O)[C@](C)(OC/C=C/c2ccc3c(c2)c(=O)c(C(=O)NC)cn3C2CC2)C[C@@H](C)/C(=N\OC)[C@H](C)[C@H]2OC(=O)O[C@@]21C | ≤ 0.002 µg/mL | >8 | > 8 µg/mL | > 256 µg/mL | 1 µg/mL | >8 | ≤ 0.008 µg/mL | 256 µg/mL | 2 | 0.25 µg/mL | ≤ 0.008 µg/mL | > 0.016 µg/mL |  | 0.5 µg/mL (≈ 0.539 µM) | >8 | 32 µg/mL | ≤ 0.008 µg/mL | 1 | > 0.062 µg/mL | 32 µg/mL (≈ 34.5 µM) | MBC (Streptococcus pyogenes [22]): > 0.25 µg/mL; MBC (Streptococcus pyogenes [23]): 0.5 µg/mL (≈ 0.539 µM); Selectivity ratio (Streptococcus pyogenes [24]): >8; Selectivity ratio (Streptococcus pyogenes [25]): 4; Selectivity ratio (Moraxella catarrhalis [26]): >8; MBC (Moraxella catarrhalis [27]): > 8 µg/mL; MIC (Streptococcus pyogenes [28]): 0.125 µg/mL; MIC (Moraxella catarrhalis [29]): 1 µg/mL; MIC (Streptococcus pyogenes [30]): 0.031 µg/mL |
